# Screens: PubChem, several laboratories
# An excerpt weighted towards active compounds, which were near 4.9% of everything screened.
# STAT1 act-1: increases IFN-gamma driven STAT1 reporter signal; NIH 3T3 STAT1-luciferase reporter, luminescence; 100% = IFN-gamma alone, no compound; 200,000 tested, 2.6% active; activation (% of control), % at 5.5 µM; AID 932;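 active means activation above the screen-wide mean activation plus 3 SD, cut at about 130% in these data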;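 further: raw ratio to IFN-gamma control signal so 100% means no change and 0% no light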
# STAT3 act-1: increases IL-6 driven STAT3 reporter signal; U3A cells, IL-6 STAT3-luciferase reporter, luminescence; 100% = signal with IL-6 EC80 alone; activation (% of control), % at 5.6 µM; 190,000 tested, 0.91% active; AID 871;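 active means activation above the screen-wide mean of compound activation plus 3 SD, cut at about 130% in these data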;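 further: 0% = background luminescence of wells with medium and substrate only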
#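 system = STAT3-luciferase reporter U3A cells | reagent = IL-6 stimulus at 33 ng/mL final | timing = 1 h compound pre-exposure, 6 h IL-6 stimulation, 37 °C | measured by = luminescence | evaluation = % activation versus median of IL-6-stimulated wells | control set = IL-6-only wells as 100% reference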
# STAT3 blocker: inhibitors of IL-6 induced STAT3 signaling | U3A cells, IL-6 STAT3-luciferase reporter, luminescence; host cell line lacks STAT1 | inhibition, % at 5.5 µM | 190,000 tested, 0.89% active | AID 862;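 active means inhibition above the mean inhibition across all screened compounds plus 3 SD, cut at about 44% in these data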;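 further: 0% = DMSO only wells and 100% = 100 µM nifuroxazide control wells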
# NF-kB neuron act: compounds increasing NF-kB expression in human neuronal cells. NF-kB reporter expression; active compounds read high. fold change at 12.5 µM. 190,000 tested, 1.6% active. AID 1239; in the data active means fold change above about 3.3
# STAT1 inh: reduces IFN-gamma driven STAT1 reporter signal; NIH 3T3 STAT1-luciferase reporter, luminescence; inhibition, % at 5.5 µM; 200,000 tested, 0.35% active;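 active means inhibition above a set limit, the mean inhibition across all tested compounds plus 3 SD, cut at about 34% in these data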;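 further: 0% = IFN-gamma with DMSO and 100% = IFN-gamma with 300 µM nifuroxazide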
# APP 5'UTR act: APP 5'UTR luciferase reporter activation. 190,000 tested, 1% active. activation, % at 2 µM. SH-SY5Y APP 5'UTR luciferase reporter, luminescence; zero percent = DMSO vehicle wells;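 active means activation above a set limit, based on mean plus 3 SD of controls, cut at about 140% in these data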
# STAT3 act-2: confirmation of STAT3 signaling activators. shares compounds with STAT3 act-1. U3A STAT3-luciferase reporter, IL-6 potentiation, luminescence; U3A cells lack STAT1; 100 means same as IL-6 alone. potentiation (% of control), % at 5.7 µM. 1,200 tested, 64% active;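 active means percent activation of the STAT3 luciferase reporter above a set limit taken from the earlier primary screen, cut at about 130% in these data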;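 further: 0% = background signal of medium plus substrate and 100% = median of IL-6 with DMSO wells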
# NFkB act STAT3ct: NF-kappaB activation in STAT3 activator counter-screen; shares compounds with STAT3 act-1; human cells, NF-kappaB reporter activation; activation (% of control), % at 5.7 µM; 1,200 tested, 11% active; in the data active means activation above about 120%;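 further: reporter induced by TNF-alpha stimulation; 100% = median of stimulated DMSO wells and 0% = no signal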
# STAT1 act-2: activates STAT1, counter-screen to STAT3 activators. shares compounds with STAT3 act-1. NIH 3T3 STAT1-luciferase reporter, IFN-gamma, luminescence. activation (% of control), % at 5.7 µM. 1,200 tested, 13% active;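 active means activation above the solvent-only control well mean plus 3 SD, set per screening run, cut at about 120% in these data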;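 further: 100% = IFN-gamma with DMSO median signal so 100% means no change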
# * = called active by the depositor; . = no result shown.
SMILES,STAT1 act-1,STAT3 act-1,STAT3 blocker,NF-kB neuron act,STAT1 inh,APP 5'UTR act,STAT3 act-2,NFkB act STAT3ct,STAT1 act-2
C/C(=N/Nc1ccc(C(=O)O)cc1)c1ccc(O)c(O)c1O,99.1,99.1,-1.4,0.85,1.0,45.9,.,.,.
CCCCNC(=O)c1cc2c(-c3ccc(Cl)cc3)nn(C)c2s1,101.4,138.4*,-35.7,0.92,-1.6,-0.6,151.3*,110.6,105.2
Cc1cccc(S(=O)(=O)c2c(N)n(-c3ccccc3)c3nc4ccccc4nc23)c1,102.0,104.8,-1.9,0.94,-2.2,7.1,.,.,.
FC(F)(F)c1nnc2c(Sc3ccccn3)nc3ccccc3n12,85.8,141.3*,-40.0,1.18,15.8,28.3,146.2*,121.8*,127.7*
O=C(C[n+]1cn(C(F)F)c2ccccc21)c1ccc(OC(F)F)cc1,128.3,97.4,3.0,1.25,-30.1,46.5,.,.,.
C/C(=N\NC(=O)c1ccccc1C)c1ccc(NC(=O)c2cccs2)cc1,116.4,93.9,14.8,1.09,-18.3,94.8,.,.,.
CCn1cc([N+](=O)[O-])c(C(=O)N2N=C(c3ccc4ccccc4c3)CC2c2ccccc2O)n1 (stereo not drawn),103.8,151.4*,-57.7,0.54,-8.1,6.8,138.2*,101.7,102.3
Cc1ccc(-c2[nH]c3ccccc3c2C(C[N+](=O)[O-])c2ccco2)cc1 (stereo not drawn),82.1,151.9*,-55.5,1.17,19.3,14.2,134.0*,97.1,77.6
C/C(=N\NC(=O)c1cccs1)c1cccnc1,114.8,99.8,5.0,1.57,-15.8,11.0,.,.,.
O=S(=O)(Nc1nc2ccccc2s1)c1ccc(Br)s1,100.1,142.3*,-46.9,0.93,0.8,.,133.6*,107.1,96.9
CCN(CC)C(=O)N1CCc2ccccc21,96.2,146.3*,-39.5,1.16,4.3,-1.1,150.9*,105.3,100.6
O=C(Cn1cc([N+](=O)[O-])cn1)NCc1cc2ccccc2[nH]1,87.8,132.1,-35.0,1.2,13.9,-11.9,.,.,.
Cn1c(CSCc2ccc(F)cc2)nnc1SCC(=O)N1CCN(c2ccccc2)CC1,95.9,92.7,13.9,0.66,4.5,7.8,.,.,.
O=C(Nc1nccs1)C1Cc2ccccc2CN1S(=O)(=O)c1ccc(F)cc1 (stereo not drawn),122.8,138.3*,-43.8,1.57,-25.4,155.2*,127.6,126.1*,148.3*
CCCNC(=O)Cn1c2ccccc2c2nc(=O)cc(C)n21,95.5,169.9*,-71.0,0.95,5.0,-9.6,158.3*,101.5,94.0
COc1ccc(CC(=O)Nc2ccc(OC)nc2)cc1,94.3,111.0,-5.6,1.08,4.7,2.2,.,.,.
Cc1nn(C)c(C)c1S(=O)(=O)NC1CCCC1,107.0,105.3,-2.6,1.07,-7.7,9.9,.,.,.
Cc1ccc(NC(=O)CN(C)CC(=O)Nc2ccccc2C(=O)Nc2ccccc2)cc1,89.7,147.4*,-48.7,0.91,10.8,14.5,122.8,103.2,104.4
CCN(CC)C(=O)CCCC(=O)N(CC)CC,99.1,105.7,-0.6,0.95,0.6,-8.9,.,.,.
COc1ccccc1OCC(=O)NCCC1=CCCCC1,102.5,107.9,-10.9,1.32,-2.8,-0.6,.,.,.
CN(C)S(=O)(=O)N1CCc2ccccc21,99.7,146.3*,-53.9,1.07,-2.0,-10.1,132.8,102.4,101.3
Cc1cc(C)c2oc(-c3ccc(Cl)c(NC(=O)c4ccc(C#N)cc4F)c3)nc2c1,110.2,173.2*,-81.4,1.86,-11.1,2.0,165.2*,100.8,108.3
Cc1ccc(CNC(=O)c2cc3c(-c4ccc(Cl)cc4)nn(C)c3s2)o1,76.4,155.1*,-55.0,0.78,26.1,6.4,151.9*,109.7,106.0
CCOC(=O)c1c(NC(=O)c2cnn3c2NC(c2cccc(OC)c2)CC3C(F)(F)F)sc2c1CCCC2 (stereo not drawn),96.4,104.7,-1.5,1.32,4.0,13.5,.,.,.
CCOC(=O)/C=c1\s/c(=C\c2sccc2C)c(=O)n1CC(=O)NCc1ccc(C)cc1,91.6,100.9,5.1,.,9.5,7.2,.,.,.
SMILES,STAT1 act-1,STAT3 act-1,STAT3 blocker,NF-kB neuron act,STAT1 inh,APP 5'UTR act,STAT3 act-2,NFkB act STAT3ct,STAT1 act-2
O=C1CC(c2ccccc2Cl)=NN(c2ncnc3ccccc23)C1=O,106.2,147.9*,-59.6,0.99,-9.5,11.2,145.6*,109.3,110.5
Cn1c(SCC(=O)Nc2ccc3cn[nH]c3c2)nnc1-c1cccs1,98.6,162.4*,-70.0,1,-1.3,-17.3,149.2*,106.1,99.3
COc1ccc(CN2CCNC(=O)C2CC(=O)NCc2cn3ccc(C)cc3n2)c(OC)c1 (stereo not drawn),108.0,95.9,9.7,0.87,-10.8,-0.5,.,.,.
Nc1nnc(Cc2c[nH]c3ccccc23)s1,90.0,142.6*,-41.4,0.89,11.1,3.1,154.2*,112.6,102.3
COC(=O)c1ccccc1OCCOc1ccccc1C(=O)OC,100.5,105.9,-2.1,1.2,-0.6,-2.9,.,.,.
O=C(NCCc1ccccc1)C1CCCN1S(=O)(=O)c1ccccc1 (stereo not drawn),98.9,104.8,6.4,1.09,0.3,-1.9,.,.,.
C=CCn1c(O)c(N=Nc2nc3ccccc3c(=O)n2-c2ccccc2)c2ccccc21,93.8,115.7,-18.7,1.39,7.1,-6.5,.,.,.
O=C(Nc1ccccc1O)c1ccc(Cl)cc1,92.1,151.8*,-53.8,5.65*,8.7,43.0,141.0*,115.0,103.7
NC(=O)c1ccccc1NS(=O)(=O)c1ccccc1,100.2,99.5,0.8,1.49,-0.2,-7.3,.,.,.
Cn1c(SCC(=O)Nc2ccc3cn[nH]c3c2)nnc1-c1cnccn1,98.5,145.2*,-49.6,0.92,3.0,-8.8,146.4*,100.1,99.3
Clc1ccccc1OCc1nc(-c2ccc(Br)o2)no1,122.8,136.7*,-33.0,2.84,-25.2,11.5,126.3,109.9,125.4*
CCOC(=O)C1=C(NC(=S)NC(=O)c2ccccc2)c2ccccc2CC1C(C)C (stereo not drawn),103.3,139.1*,-41.3,3.66*,-3.7,-6.4,126.4,73.7,105.3
CC(NC(=O)c1ccco1)C(=O)OC(C)C(=O)NCc1ccccc1 (stereo not drawn),95.0,97.2,3.2,1.18,5.5,-15.5,.,.,.
O=C(C1=C[C@H](c2ccccc2)C[C@H](OCc2ccc(CO)cc2)O1)N1CCOCC1,101.2,.,.,1.1,0.3,7.5,.,.,.
Cc1c(Br)c([N+](=O)[O-])nn1C(C)C(=O)Nc1ccc2c(c1)OCO2 (stereo not drawn),93.4,94.2,12.0,0.88,7.4,8.9,.,.,.
